Source: ChEMBL document CHEMBL1137768, “Synthesis and in vitro anti Mycobacterium tuberculosis activity of a series of phthalimide derivatives” (Bioorg Med Chem, 2009)
Converted amounts (≈) assume the structure as drawn.

Key:
[1] = tested on: Mycobacterium tuberculosis; experiment: Antimycobacterial activity against Mycobacterium tuberculosis H37Rv ATCC 27294 after 7 days by Microplate Alamar blue assay; format: functional; conditions: H37Rv ATCC 27294, 168 h
How it was run: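 DMSO stocks diluted in Middlebrook 7H9 with OADC to final 0.15–250 µg/mL. Inoculum matched to McFarland No. 1, diluted 1:25, then added with compound in 96-well plates. Triplicates incubated 7 days at 37 °C, then resazurin added. Fluorescence read at 530/590 nm. MIC = lowest concentration giving 90% growth inhibition. Isoniazid standard run each time.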

J774 = experiment: Cytotoxicity against mouse J774 cells after 24 hrs; format: cell-based; conditions: J774, 24 h
How it was run: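 J774 cells kept in RPMI with 10% FBS at 37 °C, 5% CO2, then seeded and allowed to adhere for 24 h. Exposed 24 h to compound at 625 down to 0.6 (twofold series). Resazurin added for 6 h and fluorescence read at 530/590 nm. IC50 taken as concentration giving 50% viability relative to control.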

Row | Compound | MIC [1] | IC50 (J774)
1 | Cc1ccnc(NS(=O)(=O)c2ccc(N3C(=O)c4ccccc4C3=O)cc2)n1 | > 250 µg/mL | 
2 | NNC(=O)c1ccncc1 [ISONIAZID] | 0.02 µg/mL (≈ 0.146 µM) | 
3 | O=C1c2ccccc2C(=O)N1c1ccc(S(=O)(=O)Nc2ncccn2)cc1 | 3.9 µg/mL (≈ 10.3 µM) | 312 µg/mL (≈ 822 µM)
4 | Cc1cc(C)nc(NS(=O)(=O)c2ccc(N3C(=O)c4ccccc4C3=O)cc2)n1 | > 250 µg/mL | 
5 | N=C(N)NS(=O)(=O)c1ccc(N2C(=O)c3ccccc3C2=O)cc1 | 125 µg/mL (≈ 363 µM) | 
6 | O=C(NN1C(=O)c2ccccc2C1=O)c1ccncc1 | 5 µg/mL (≈ 18.7 µM) | 625 µg/mL (≈ 2340 µM)
7 | O=C1c2ccccc2C(=O)N1c1ccc(S(=O)(=O)Nc2ccccn2)cc1 | > 250 µg/mL | 
8 | O=C1c2ccccc2C(=O)N1c1ccc(S(=O)(=O)c2ccc(N3C(=O)c4ccccc4C3=O)cc2)cc1 | > 250 µg/mL | 
9 | Cc1cc(NS(=O)(=O)c2ccc(N3C(=O)c4ccccc4C3=O)cc2)no1 | 125 µg/mL (≈ 326 µM) | 
10 | COc1cnc(NS(=O)(=O)c2ccc(N3C(=O)c4ccccc4C3=O)cc2)nc1 | > 250 µg/mL | 
11 | NS(=O)(=O)c1ccc(N2C(=O)c3ccccc3C2=O)cc1 | > 250 µg/mL | 
12 | Nc1ccc(S(=O)(=O)c2ccc(N3C(=O)c4ccccc4C3=O)cc2)cc1 | 7.8 µg/mL (≈ 20.6 µM) | 312 µg/mL (≈ 826 µM)
